Assay results from different studies.
Compare with care: the assays were run in different laboratories.
Target: Ribosomal protein S6 kinase beta-1 (RPS6KB1, Homo sapiens, UniProt P23443)

| SMILES | read-out | mode | method | concentration | measurement | value |
| --- | --- | --- | --- | --- | --- | --- |
| CN(C)C1CCN(CC#Cc2nn(C3CCCC3)c3nc(NCc4ccccc4)ncc23)C1 (stereo not shown) | enzyme activity | inhibitor | FRET | 10 µM | inhibition | 10% |
| N#CCCc1ccc2c(c1)-c1[nH]c3ccc([N+](=O)[O-])cc3c1CC(=O)N2 | cell-free assay |  |  | 0.5 µM | remaining signal | 98% |
| Nc1ncnc2occ(-c3ccc(NC(=O)Nc4cc(C(F)(F)F)ccc4F)cc3)c12 | cell-free assay | inhibitor |  | 20 µM | remaining signal | 0.1% |
| C[C@@H]1CN(c2cc(-c3nn(C)c4ccc(OC5(C)CC5)cc34)ncn2)C[C@H](C)O1 | cell-free assay |  | competition with immobilised ligand | 1 µM | remaining binding | 100% |
| O=C1Nc2ccc(Cl)cc2C1=Cc1cc(Cl)c(O)c(Cl)c1 | cell-free assay |  |  | 0.5 µM | remaining signal | 91% |
| CC(=O)c1c(NS(C)(=O)=O)c2cc(-c3ccc(Cl)cc3)c(-c3ccc(Cl)cc3Cl)nc2n(C)c1=O | cell-free assay |  | competition with immobilised ligand | 1 µM | remaining binding | 95% |
| Oc1cccc(-c2nc(N3CCOCC3)c3oc4ncccc4c3n2)c1 | cell-free assay |  |  | 0.5 µM | remaining signal | 106% |
| CCN(CC)CCNC(=O)c1c(C)[nH]c(/C=C2\C(=O)Nc3ccc(F)cc32)c1C | enzyme activity | inhibitor |  | 0.3 µM | inhibition | 30% |
| CNCc1ccccc1-c1csc([C@@H](C)Nc2nc(C)nc3cc(OC)c(OC)cc23)c1 | cell-free assay |  | competition with immobilised ligand | 1 µM | remaining binding | 86% |
| Cn1cncc1C1=CN(c2ncnc3[nH]cnc23)CCS1 | enzyme activity | inhibitor | radiometric | 2 µM | inhibition | 87.3% |
| CCOCCn1cc(C(=O)Nc2ccc(-n3nc(-c4cccnc4)cc3C(F)(F)F)cn2)ccc1=O | cell-free assay |  | competition with immobilised ligand | 1 µM | remaining binding | 97% |
| O=S(=O)(NCCNC/C=C/c1ccc(Br)cc1)c1cccc2cnccc12 | cell-free assay |  |  | 0.5 µM | remaining signal | 25.6% |
| COc1cc2ncnc(Nc3ccc(Oc4ccccc4)c(C)c3C)c2cc1OC | enzyme activity | inhibitor |  | 1 µM | inhibition | -3% |
| Cc1cc(NC(=O)c2cccc3cc(-c4cccc5[nH]nc(N)c45)ccc23)ccc1F | enzyme activity | inhibitor |  | 0.1 µM | activity vs control | 110% |
| C[C@H](c1cccc(C#N)c1)n1cc(Cl)cc(C(N)=O)c1=N | cell-free assay |  | competition with immobilised ligand | 1 µM | remaining binding | 100% |
| CNc1cccc2cc(C(=O)Nc3ccc(C(=O)O)cc3)c(=O)[nH]c12 | enzyme activity | inhibitor |  | 10 µM | inhibition | 9% |
| C=CC(=O)Nc1cc(Nc2nccc(Nc3cc(Cl)c(F)cc3C(C)(C)O)n2)c(OC)cc1N1CC[C@@H](N(C)C)C1 | enzyme activity | inhibitor |  | 1 µM | inhibition | -3% |
| N#Cc1ccc(Nc2ccc3[nH]c(=O)[nH]c3c2)c(Cl)c1 | cell-free assay |  | competition with immobilised ligand | 1 µM | remaining binding | 100% |
| CC(C)c1ccc(NC(=O)c2cccs2)c(-c2nc3ccccc3[nH]c2=O)c1 | enzyme activity | inhibitor |  | 1 µM | activity vs control | 93% |
